Bioassay records (PubChem BioAssay)
Many of the other results were omitted from the sample, so hits are more common in it than they were.
B2AR ag – beta2AR agonists driving receptor internalization, primary screen, cell-based, FAP fluorogen, flow cytometry | Beta-2 adrenergic receptor (Homo sapiens), P07550 | Am2.2-beta2AR cells | response, % (concentration not given with the values) | 340,000 compounds, 0.43% hits;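 active = response above a set limit, near 3 SD of response in nonfluorescent compounds, cut at about 42% in these data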
UPR XBP1 act – activators of adaptive XBP1 UPR arm, primary screen, cell-based, CHO-XBP1 luciferase reporter, luminescence, uHTS; activation, % at 20 µM; 330,000 compounds, 0.33% hits; AID 463104, 2010; IRE1-XBP1 UPR activation; percent of tunicamycin response, DMSO as zero;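 active = versus positive control, 20 µM dose yields 30% or more activation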
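assay system = CHO-XBP1 luciferase reporter cells | amount = 1000 cells/well | buffer or medium = F12 plus 10% FBS | compound dosing = single point, 20 µM final compound, 1% DMSO | incubation = 16-18 h cell attachment at 37 °C, then 6 h compound exposure | detection = Steady-Glo luminescence read | controls = tunicamycin 10 µg/mL and vehicle-only wells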
VLA-4 inh – inhibition in human VLA-4 binding assay, primary screen, VLA-4 allosteric modulator project, MLPCN library, flow cytometry, VLA-4 expressing cells. Integrin alpha-4 (Homo sapiens), P13612. AID 2557, 2010. ligand binding flow cytometry. inhibition, % (about 7 µM as worked out from the volumes in the protocol). 330,000 compounds, 0.2% hits; in the data active = inhibition above about 50%
Target sequence (P13612 whole entry, looked up): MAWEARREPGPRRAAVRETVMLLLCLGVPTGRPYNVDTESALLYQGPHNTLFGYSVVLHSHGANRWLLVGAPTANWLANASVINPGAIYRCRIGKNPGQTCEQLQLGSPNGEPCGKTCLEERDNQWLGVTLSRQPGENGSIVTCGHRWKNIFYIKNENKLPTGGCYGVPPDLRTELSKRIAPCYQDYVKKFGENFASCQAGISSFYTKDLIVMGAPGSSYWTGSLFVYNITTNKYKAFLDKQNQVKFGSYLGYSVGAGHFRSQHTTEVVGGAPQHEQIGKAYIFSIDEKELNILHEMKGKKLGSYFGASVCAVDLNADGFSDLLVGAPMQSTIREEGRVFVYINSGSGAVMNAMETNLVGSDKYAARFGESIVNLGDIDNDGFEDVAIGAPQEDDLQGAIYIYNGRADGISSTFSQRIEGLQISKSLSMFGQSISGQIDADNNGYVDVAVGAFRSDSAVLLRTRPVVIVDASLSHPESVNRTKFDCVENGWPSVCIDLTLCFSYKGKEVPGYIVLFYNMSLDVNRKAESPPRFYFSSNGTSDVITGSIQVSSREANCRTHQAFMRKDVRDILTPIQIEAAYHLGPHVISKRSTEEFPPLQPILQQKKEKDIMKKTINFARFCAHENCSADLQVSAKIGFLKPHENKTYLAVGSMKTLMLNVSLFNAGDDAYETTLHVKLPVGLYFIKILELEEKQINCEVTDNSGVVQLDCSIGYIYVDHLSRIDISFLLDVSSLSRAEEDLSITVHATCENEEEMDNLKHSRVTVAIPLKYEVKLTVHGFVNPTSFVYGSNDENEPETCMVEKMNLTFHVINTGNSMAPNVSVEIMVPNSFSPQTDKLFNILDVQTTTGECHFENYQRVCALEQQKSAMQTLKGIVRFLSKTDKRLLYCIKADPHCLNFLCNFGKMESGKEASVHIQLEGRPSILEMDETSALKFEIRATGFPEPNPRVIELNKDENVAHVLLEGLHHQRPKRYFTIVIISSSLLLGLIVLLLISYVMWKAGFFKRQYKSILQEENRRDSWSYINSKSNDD
CHOP inh – inhibitors of CHOP promoter induction, primary screen, cell-based, unfolded protein response, luciferase reporter | CHO-K1 CHOP-promoter luciferase, tunicamycin-induced, 15-18 h | AID 2732, 2010 | 220,000 compounds, 3.8% hits | inhibition, % at 10 µM;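 active = compounds that reduced the stress-induced luciferase reporter signal by more than about 70% of percent inhibition, limit read from the data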
CHOP UPR activ – activators of apoptotic CHOP UPR arm, primary screen, cell-based, CHO-CHOP luciferase reporter, luminescence, uHTS; UPR activation; percent of tunicamycin response over DMSO baseline; activation, % at 10 µM; 330,000 compounds, 0.34% hits;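 active = at 10 µM dose, activation of 40% or more, normalized to positive control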
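Assay system: CHO cells with stable CHOP pathway luciferase reporter; Buffer or medium: F12 plus 10% serum; Times: 16-18 h cell attachment, then 6 h compound exposure, 37 °C; Signal: luciferase luminescence; Read-out basis: percent activation relative to tunicamycin control; Control set: tunicamycin high control, DMSO low control.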
Large screens that a line does not name were inactive.

CCc1c(C(=O)OCc2ccccc2)[nH]c(C)c1C	none
NS(=O)(=O)c1ccc(N=Nc2c(O)ccc3ccccc23)cc1	CHOP inh 74
Cc1cc(Cl)c(S(=O)(=O)NC2CCCC2)cc1OCC(=O)NC1CCCCC1	CHOP inh 70
CCn1cc(Br)c(-c2nc3ccccc3c(=O)n2N)n1	CHOP inh 90
CCNC(=O)OCC(CC)NC(=O)OCC(C)C (centres undefined)	none
C=CCc1ccccc1OCC(O)CN1CCN(CCN2C(=O)c3cccc4cccc(c34)C2=O)CC1 (centres undefined)	CHOP inh 86
CC1CCC(NC(=O)CN2C(=O)c3ccccc3S2(=O)=O)CC1 (centres undefined)	none (no result: CHOP inh)
CC(C)(C)c1ccc(C(=O)NCCNC(=O)c2ccco2)cc1	none (no result: CHOP inh)
CC(=O)c1ccc(N2CCN(c3ccc(C(F)(F)F)cn3)CC2)cc1	CHOP inh 83 (no result: UPR XBP1 act, CHOP UPR activ)
COc1ccc(NC(=O)Cn2c(-c3ccccc3)cn(-c3ccc(C)cc3)c2=O)cc1	CHOP inh 72
CCCNC(=O)c1nn2c(C(F)(F)F)cc(-c3ccccc3)nc2c1Cl	none (no result: CHOP inh)
COc1ccc(NC(=O)c2c(N)no[n+]2[O-])cc1	none
CN=C1S/C(=C\c2cc(C)n(-c3ccccc3F)c2C)C(=O)N1C	CHOP inh 96 (no result: VLA-4 inh)
CCOCC(=O)Nc1cc(C(=O)Nc2cc(C)cc(C)c2)ccc1Cl	none (no result: B2AR ag)
Cc1cccc(N2CCN(C(=O)c3c(-c4ccccc4)noc3C)CC2)c1C	none (no result: CHOP inh)
NC(=O)c1ccc(-c2c(-c3ccccc3)sc3ccccc23)cc1	none (no result: CHOP inh)
C[C@H](Cc1ccccc1)Nc1ncnc2c1ncn2[C@@H]1O[C@H](CO)[C@H](O)C1O (some centres undefined)	none (no result: B2AR ag, UPR XBP1 act, VLA-4 inh, CHOP UPR activ)
Cc1nc(Nc2ccc(Cl)cc2Cl)sc1C(=O)Nc1ccccc1	none
Cc1c(N=Nc2c(-c3ccc([N+](=O)[O-])cc3)[nH]n(C(N)=S)c2=O)cccc1[N+](=O)[O-]	CHOP inh 106 (no result: UPR XBP1 act, VLA-4 inh, CHOP UPR activ)
COc1ccc(-c2nc(-c3ccc(O)cc3O)cs2)cc1OC	CHOP inh 85 (no result: UPR XBP1 act, VLA-4 inh, CHOP UPR activ)
CC(=O)N1/C(=C/c2ccc(N(C)C)cc2)C(=O)c2ccccc21	B2AR ag 45 (no result: UPR XBP1 act, VLA-4 inh, CHOP UPR activ)
CCOC(=O)C(C(=O)OCC)c1cc(Br)c2noc3c2c1C(=O)c1ccccc1-3	CHOP inh 110
Cc1nc2cc(OCc3cc(C(=O)NC(C)c4cnn(C)c4)no3)ccc2s1 (centres undefined)	none (no result: CHOP inh)
Cc1ccc(C(=O)CN2C(=O)c3ccccc3S2(=O)=O)cc1	CHOP inh 87
NNC(=O)c1ccc(COc2ccc3ccccc3c2)cc1	CHOP inh 85.0
COCCN(C(=O)COC(=O)c1cccnc1SC)c1c(N)n(Cc2ccccc2)c(=O)[nH]c1=O	none (no result: CHOP inh)
Cc1ccc(CNC(=O)CCc2c(C)nc3c(c(C)nn3-c3ccc(C)cc3)c2C)cc1	none
O=C(Nc1ccc(N2CCCCCC2)cc1)c1ccccc1Cl	none
O=C(N/N=C\c1cc(Cl)ccc1O)c1ccc(S(=O)(=O)N2CCCCC2)cc1	CHOP inh 81
CCCn1c(SCC(=O)Nc2nc3c(s2)CCCC3)nc2c1c(=O)n(C)c(=O)n2C	CHOP inh 71.3
Cc1ccc(-c2cc(-c3ccccc3[N+](=O)[O-])[nH]n2)c(O)c1	CHOP inh 94.2
Nc1ccc(O)c(C(=O)O)c1	VLA-4 inh 51 (no result: B2AR ag, UPR XBP1 act, CHOP inh, CHOP UPR activ)
CCCCNc1cnn(-c2ccccc2)c(=O)c1Cl	none
CCc1ccc(NC(=O)c2c(C(=O)Nc3ccccc3)sc3nc(C)cc(=O)n23)cc1	CHOP inh 82
CC(C)c1ccc(NC(=O)c2cc(S(=O)(=O)NCC3COc4ccccc4O3)ccc2F)cc1 (centres undefined)	CHOP inh 81
CC1CCN(C(=O)CN(c2ccc(Cl)c(C(F)(F)F)c2)S(C)(=O)=O)CC1	none
S=C(NCc1ccc(Cl)cc1)NC1CCN(Cc2ccccc2)CC1	none
CC1=C(C#N)c2nc(N)c(C#N)c(C)c2/C1=C\c1ccc(C)cc1	CHOP inh 98.5 (no result: B2AR ag)
CCOC(=O)c1c(NC(=O)CN2CCN(C(=O)c3ccco3)CC2)sc2c1CCCC2	CHOP inh 86.2
Cc1cc(C)n(-c2ccc(NC(=O)C3CCCCN3Cc3cccc4c3OCO4)cc2)n1 (centres undefined)	none (no result: VLA-4 inh, CHOP inh)
COc1cc(/C=C2\C(C)=C(C#N)c3nc(N)c(C#N)c(C)c32)ccc1OCC(=O)O	none
O=C(COC(=O)CNS(=O)(=O)c1c(Cl)cccc1Cl)Nc1ccccc1Sc1ccccc1	none
Cc1ccc2c(c1)N(CCC(=O)NCc1cccs1)C(=O)C(C)O2 (centres undefined)	CHOP inh 74
Nc1ccn(C2OC(COP(=O)(O)O)C(O)C2O)c(=O)n1 (centres undefined)	none (no result: UPR XBP1 act, VLA-4 inh, CHOP inh, CHOP UPR activ)
COC(=O)c1cc(Nc2cc(C)c3ccc(O)cc3n2)cc(C(=O)OC)c1	CHOP inh 71
O=c1cc(C(F)(F)F)nc(SC/C=C/c2ccccc2)[nH]1	none (no result: CHOP inh)
CCOC(=O)C1=C(C)OC(N)=C(C#N)C1c1cc2c(cc1[N+](=O)[O-])OCO2 (centres undefined)	none
CCOC(=O)/C(=C\c1ccccc1)NC(=O)c1ccccc1	none
COc1ccc2c(c1)OC[C@H]1[C@@H]2N2C(=O)CNC(=O)[C@@]2(C)[C@H]1c1ccccc1	none (no result: CHOP inh)
COc1cc(C)ccc1OCCOCCOc1c(C)cc(C)cc1Br	CHOP inh 83.5
Cc1ccc(NC2=C/C(=N/S(=O)(=O)c3cccs3)c3ccccc3C2=O)cc1	B2AR ag 43.3, CHOP inh 97.9
COc1ccc(CCNC(=O)C2CCN(C(=O)c3ccc(Br)cc3)CC2)cc1OC	none (no result: CHOP inh)
COc1ccccc1C1CC(c2cccs2)=Nc2ccccc2S1 (centres undefined)	CHOP inh 84.0
COC(=O)c1ccc(Cl)c(NC(=O)c2cccc([N+](=O)[O-])c2C)c1	none
CCOC(=O)c1ccc(NC(=O)c2nc[nH]c2C(=O)N[C@H](C)c2ccccc2)cc1	CHOP inh 70
